Experimental findings from ChEMBL document CHEMBL5104224, “Alkyltriphenylphosphonium turns naphthoquinoneimidazoles into potent membrane depolarizers against mycobacteria” (RSC Med Chem, 2022) are described below.

Structures are written as SMILES. Activity calls are given as the source filed them. The calls are words filed in the database; no cut-off is given here.

In experiment [1] the test system is Mycobacterium tuberculosis variant bovis. Briefly: Inhibition of ATP synthesis in Mycobacterium bovis BCG ATCC 35734 assessed as reduction in ATP level at 4 x MIC90 incubated for 15 mins by BacTiter-Glo microbial luminescence assay. The class given is functional. The essentials: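 Mid-log BCG diluted to OD600 0.1 in complete 7H9 and treated at 4× MIC90. At each time point, culture mixed 1:1 with BacTiter-Glo reagent for 15 min at room temperature in the dark and luminescence read. Background (media + reagent) subtracted. ATP quantified from a calibration curve of 0.1–100 nM ATP in 7H9. Rifampicin negative control.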

Experiment [2] concerns Cell membrane. Briefly: Induction of cell membrane depolarization in Mycobacterium bovis BCG ATCC 35734 assessed as loss in mitochondrial membrane potential at 4 x MIC90 incubated for 24 hrs by DiOC2(3) dye based fluorescence assay. The settings on record: Mycobacterium tuberculosis variant bovis. In kind it is subcellular. The essentials:
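Aliquots taken at selected times and stained with DiOC2(3) (BacLight membrane potential kit). Depolarization read as a fall in red/green fluorescence ratio. CCCP 5 μM positive control, rifampicin 0.08 μM negative control.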

In experiment [3] the test system is Cell membrane. As to the kind of experiment: Induction of cell envelope stress in Mycobacterium bovis BCG ATCC 35734 expressing piniBAC RFP at 4 x MIC90 after 24 hrs by fluorescence analysis. In kind it is subcellular. As to conditions: Mycobacterium tuberculosis variant bovis. The essentials: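 Recombinant M. bovis BCG-piniBAC-RFP at OD600 0.2, incubated with compound for 24 h. Red fluorescence (Ex 587/Em 630 nm) normalized to OD600 to reflect promoter induction. INH (0.1–50 μM) positive control.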

In the case of `CCCCCCCCCCC[P+](c1ccccc1)(c1ccccc1)c1ccccc1`, the inhibition result in experiment [1] was “Active”. For the same compound, the outcome in the experiment on Cell membrane [2] was Active.
Turning to `Cc1nc2c(n1CCCCCCCCC[P+](c1ccccc1)(c1ccccc1)c1ccccc1)C(=O)c1ccccc1C2=O`, the inhibition entry in experiment [1] is “Active”. For the same compound, the outcome in the experiment on Cell membrane [2] was Active.
As for `NNC(=O)c1ccncc1`, the result with Cell membrane [3] was Active.
Take `CCCCCCC[P+](c1ccccc1)(c1ccccc1)c1ccccc1`: the inhibition result in experiment [1] was “Active”. The outcome in the experiment on Cell membrane [2] was Active.
As for `Cc1nc2c(n1CCCCCCCCCCC[P+](c1ccccc1)(c1ccccc1)c1ccccc1)C(=O)c1ccccc1C2=O`, the inhibition entry in experiment [1] was “Active”. In the experiment on Cell membrane [2], the result was Active.
